Reference: ChEMBL document CHEMBL1765012, “Novel interactions of fluorinated nucleotide derivatives targeting orotidine 5'-monophosphate decarboxylase” (J Med Chem, 2011)
Active and inactive are the calls of the source. The rule behind the calls is not given here.

test system: CHO; test: Cytotoxicity against CHO cells; assay type: cell-based; settings: Cricetulus griseus

Row | SMILES | IC50
1 | N#Cc1cc(=O)[nH]c(=O)n1[C@@H]1O[C@H](CO)[C@@H](O)[C@H]1F | > 600 µM
2 | NC(=O)c1cc(=O)[nH]c(=O)n1[C@@H]1O[C@H](CO)[C@@H](O)[C@H]1F | > 1000 µM
3 | N#Cc1cn([C@@H]2O[C@H](CO)[C@@H](O)[C@H]2F)c(=O)[nH]c1=O | > 1000 µM
4 | [N-]=[N+]=Nc1cc(=O)[nH]c(=O)n1[C@@H]1O[C@H](CO)[C@@H](O)[C@H]1F | > 2000 µM
5 | O=c1cc(I)n([C@@H]2O[C@H](CO)[C@@H](O)[C@H]2F)c(=O)[nH]1 | 1360 µM

test system: Plasmodium falciparum; test: Antimalarial activity against Plasmodium falciparum 3D7; assay type: functional, organism-based; settings: not given

Row | IC50 | SMILES
6 | > 1000 µM | N#Cc1cc(=O)[nH]c(=O)n1[C@@H]1O[C@H](CO)[C@@H](O)[C@H]1F
7 | 1090 µM | N#Cc1cn([C@@H]2O[C@H](CO)[C@@H](O)[C@H]2F)c(=O)[nH]c1=O
8 | > 1000 µM | [N-]=[N+]=Nc1cc(=O)[nH]c(=O)n1[C@@H]1O[C@H](CO)[C@@H](O)[C@H]1F

Continued, molecule first:

Row | SMILES | IC50
9 | NC(=O)c1cc(=O)[nH]c(=O)n1[C@@H]1O[C@H](CO)[C@@H](O)[C@H]1F | > 2000 µM
10 | O=c1cc(I)n([C@@H]2O[C@H](CO)[C@@H](O)[C@H]2F)c(=O)[nH]1 | > 6000 µM

test system: not listed separately; test: Cytotoxicity against human OCI-AML1 cells; assay type: functional, cell-based; settings: not given

Row | SMILES | IC50
11 | N#Cc1cc(=O)[nH]c(=O)n1[C@@H]1O[C@H](CO)[C@@H](O)[C@H]1F | > 50 µM
12 | NC(=O)c1cc(=O)[nH]c(=O)n1[C@@H]1O[C@H](CO)[C@@H](O)[C@H]1F | > 50 µM
13 | N#Cc1cn([C@@H]2O[C@H](CO)[C@@H](O)[C@H]2F)c(=O)[nH]c1=O | > 50 µM
14 | [N-]=[N+]=Nc1cc(=O)[nH]c(=O)n1[C@@H]1O[C@H](CO)[C@@H](O)[C@H]1F | > 50 µM
15 | O=c1cc(I)n([C@@H]2O[C@H](CO)[C@@H](O)[C@H]2F)c(=O)[nH]1 | > 50 µM

target: Orotidine 5'-phosphate decarboxylase (Methanobacterium thermoautotrophicum, UniProt O26232); test: Irreversible inhibition of Methanobacterium thermoautotrophicum 5'-monophosphate decarboxylase; settings: not given
Sequence (O26232 whole entry): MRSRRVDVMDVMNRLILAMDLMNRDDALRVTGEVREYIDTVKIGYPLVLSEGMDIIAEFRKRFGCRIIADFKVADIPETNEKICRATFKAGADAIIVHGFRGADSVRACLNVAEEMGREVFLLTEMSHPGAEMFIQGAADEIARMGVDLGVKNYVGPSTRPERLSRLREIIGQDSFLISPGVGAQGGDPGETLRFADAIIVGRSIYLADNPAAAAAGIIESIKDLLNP

Row | SMILES | Ki
16 | [N-]=[N+]=Nc1cc(=O)[nH]c(=O)n1[C@@H]1O[C@H](COP(=O)(O)O)[C@@H](O)[C@H]1F | 1200 µM

target: Orotidine 5'-phosphate decarboxylase (Methanobacterium thermoautotrophicum) (UniProt O26232); test: Covalent binding affinity to Methanobacterium thermoautotrophicum 5'-monophosphate decarboxylase by mass spectroscopy analysis; settings: Methanothermobacter thermautotrophicus
In short: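 Mt ODCase incubated overnight at room temperature with inhibitor (25 mM, in the dark; or 388 mM with 200 μM enzyme) in 50 mM Tris pH 7.5, 20 mM DTT, 40 mM NaCl. Enzyme mass measured by mass spectrometry against an inhibitor-free control; covalent adduct taken from a mass increase over native enzyme.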

Sequence of Orotidine 5'-phosphate decarboxylase (Methanobacterium thermoautotrophicum) (O26232 whole entry, looked up): as the sequence (O26232 whole entry) above

Row | SMILES | Activity
17 | [N-]=[N+]=Nc1cc(=O)[nH]c(=O)n1[C@@H]1O[C@H](COP(=O)(O)O)[C@@H](O)[C@H]1F | Active
18 | O=c1cc(I)n([C@@H]2O[C@H](CP(=O)(O)O)[C@@H](O)[C@H]2F)c(=O)[nH]1 | Active
